The target of assay [1] is Hepatitis C virus serine protease, NS3/NS4A (Hepatitis C virus, UniProt A3EZI9+D2K2A8). The experiment in a line: (§1) Inhibitory activity against Hepatitis C NS3/NS4A protease. The assay is classed as protein-complex assay, Hepacivirus hominis. In outline:
(§2)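 Enzyme was the HCV NS3 protease domain with an NS4A cofactor peptide. IC50 values are means of two independent experiments, or of three to four for some series.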

The target of assay [2] is Hepatitis C virus serine protease, NS3/NS4A (Hepatitis C virus, UniProt D2K2A8+A3EZI9). The assay is described as §1. It is filed as protein-complex assay, Hepacivirus hominis. The essentials:
as §2

Assay [3] deals with T1, NS3 (Hepatitis C virus, UniProt A3EZJ3, K136M). The experiment in a line: Binding affinity NS3 protease K136M. The arrangement: species or system Hepacivirus hominis.
The target in assay [4] is T2, NS3 (Hepatitis C virus, UniProt A3EZJ3, K136R). The experiment in a line: Binding affinity for NS3 protease K136R. The arrangement: species or system Hepacivirus hominis.
Assay [5] concerns the target T3, NS3 (Hepatitis C virus, UniProt A3EZJ3). The assay is described as follows: Binding affinity for wild type NS3 protease. The arrangement: species or system Hepacivirus hominis. In outline:
(§3)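 Protease domain of HCV NS3 with NS4A cofactor peptide. Ki found from steady-state kinetics as reversible competitive inhibition. A second Ki was calculated from pre-steady-state displacement of an active-site fluorescent probe, using k_off/k_on.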

The next assay has as its target T4, Neutrophil elastase (Homo sapiens, UniProt P08246).
T4 sequence (P08246 whole entry): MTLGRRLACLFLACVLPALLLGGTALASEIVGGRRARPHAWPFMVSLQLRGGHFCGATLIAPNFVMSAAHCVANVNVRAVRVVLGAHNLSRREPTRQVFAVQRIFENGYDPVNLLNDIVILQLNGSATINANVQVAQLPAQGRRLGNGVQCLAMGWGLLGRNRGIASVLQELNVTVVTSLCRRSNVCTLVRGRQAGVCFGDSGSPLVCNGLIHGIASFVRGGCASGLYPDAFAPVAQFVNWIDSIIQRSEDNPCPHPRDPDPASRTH
The experiment in a line: Binding affinity for enzyme human leukocyte HLE.

For assay [6], the target named is T1, NS3. The assay is described as follows: Binding affinity for enzyme K136M. Also noted: species or system Hepacivirus hominis.
Assay [7] has as its target T2, NS3. The experiment in a line: Binding affinity for enzyme K136R. Also noted: species or system Hepacivirus hominis.
Assay [8] has as its target T3, NS3. The assay is described as follows: Binding affinity for enzyme NS3 protease wild-type. Also noted: species or system Hepacivirus hominis. The essentials:
as §3

pIC50, pKi: −log10 of the molar value. Starred links: 1 amine or outer side, 2 acyl side, 3 side chain; linkers in the order of their positions; H or OH if unused. Non-standard residues stand in square brackets, D forms with d. Residues, ends and D or L forms follow the SMILES beside them. ξ: configuration not given here. *: point of attachment. Dip = N[C@H](C(=O)O)C(c1ccccc1)c1ccccc1; X4 = O=C(C(=O)[*:2])[C@H](CC(F)F)N[*:1]; X1 = O=C(NOCc1ccccc1)[C@H](CC(F)F)N*; Abu(4,4-F2) = N[C@@H](CC(F)F)C(=O)O; N(Me)CH2CH2Ph = CN(CCc1ccccc1)*; Cha = N[C@@H](CC1CCCCC1)C(=O)O; NH(CH2)3Ph = c1ccc(CCCN*)cc1; NHPhenethyl = c1ccc(CCN*)cc1; X6 = c1ccc2c(c1)CC(N*)C2; ξE = NC(CCC(=O)O)C(=O)O; Cbz = O=C(OCc1ccccc1)*; Boc = CC(C)(C)OC(=O)*; NHBn = c1ccc(CN*)cc1; X2 = Clc1ccccc1CCN*; X5 = C1CCC(CCN*)CC1

By pIC50 is commonly meant −log10 of the IC50, conventionally taken in molar units. High values mean a small IC50, low ones a large IC50. In turn, `CC(C)COC(=O)NC(CCC(=O)O)C(=O)N[C@@H](CC(C)C)C(=O)NC(CS)C(=O)NCCc1ccccc1` (stereo partly specified) showed a negative logarithm of the IC50 (pIC50) in [1] of 4.72.

The compound `COC(=O)c1ccc(CCNC(=O)C(CS)NC(=O)[C@H](CC(C)C)NC(=O)C(CCC(=O)O)NC(=O)OCC(C)C)cc1` (stereo partly specified) showed a pIC50 in [1] of 4.77.

As to `COC(=O)c1ccc(CCNC(=O)C(CS)NC(=O)[C@H](CC(C)C)NC(=O)C(CCC(=O)O)NC(=O)OCC(C)C)c(Cl)c1` (stereo partly specified), the pIC50 in assay [1] was 5.49.

In turn, `CC(C)COC(=O)NC(CCC(=O)O)C(=O)N[C@@H](CC(C)C)C(=O)NC(CS)C(=O)NCCc1cccc(C(=O)O)c1` (stereo partly specified) gave a pIC50 in assay [1] of 5.04.

In assay [1], `CC(C)C[C@H](NC(=O)C(CCC(=O)O)NC(=O)OC(C)(C)C)C(=O)N[C@@H](CS)C(=O)NCCc1ccccc1Cl` (stereo partly specified) gave a pIC50 of 5.19.

On to `CC(C)C[C@H](NC(=O)[C@@H](NC(=O)OC(C)(C)C)C(C)C)C(=O)N[C@@H](CC(F)F)C(=O)C(=O)O`, for which the pIC50 in assay [2] was 6.34.

A word on the pKi: it is the Ki on a negative log10 scale, so that one unit is a factor of ten. High values mean a small Ki, low ones a large Ki. For the compound `CC(C)COC(=O)NC(C(=O)N[C@@H](CC(C)C)C(=O)NC(CC(F)F)C(=O)NCCc1ccc(C(=O)O)cc1Cl)C(C)C` (stereo partly specified), the pKi on NS3 [3] was 5.40; at NS3 [4], 5.64; on NS3 [5], 5.68.

Turning to `CC(C)C[C@H](NC(=O)C(CCC(=O)O)NC(=O)OC(C)(C)C)C(=O)NC(CC(F)F)C(=O)NCCc1ccccc1Cl` (stereo partly specified), the pKi was below 4.00 at Neutrophil elastase, 4.87 on NS3 [6], 5.08 on NS3 [7] and 5.14 on NS3 [8].

For the compound `COC(=O)c1cccc(CCNC(=O)C(CS)NC(=O)[C@H](CC(C)C)NC(=O)C(CCC(=O)O)NC(=O)OCC(C)C)c1` (stereo partly specified), the pIC50 in assay [1] was 4.60.

`COC(=O)c1ccccc1CCNC(=O)C(CS)NC(=O)[C@H](CC(C)C)NC(=O)C(CCC(=O)O)NC(=O)OCC(C)C` (stereo partly specified): in [1], the pIC50 was 4.27.

`CC(C)COC(=O)NC(CCC(=O)O)C(=O)N[C@@H](CC(C)C)C(=O)NC(CS)C(=O)NCCc1ccccc1C(=O)O` (stereo partly specified): the pIC50 in assay [1] is below 4.00.

In [1], `CC(C)COC(=O)NC(CCC(=O)O)C(=O)N[C@@H](CC(C)C)C(=O)NC(CS)C(=O)NCCc1ccc(C(=O)O)cc1Cl` (stereo partly specified) showed a pIC50 of 6.15.

Turning to `CC(C)COC(=O)NC(CCC(=O)O)C(=O)N[C@@H](CC(C)C)C(=O)NC(CC(F)F)C(=O)NCCc1ccc(C(=O)O)cc1Cl` (stereo partly specified), the pKi at Neutrophil elastase was below 4.00; on NS3 [6] it was 5.89; on NS3 [7] it was 6.05; at NS3 [8], 6.22.

Consider `CC(=O)N[C@@H](CC(=O)O)C(=O)N[C@@H](CCC(=O)O)C(=O)N[C@H](C(=O)N[C@@H](CCC(=O)O)C(=O)N[C@@H](CC1CCCCC1)C(=O)N[C@@H](CC(F)F)C(=O)NOCc1ccccc1)C(c1ccccc1)c1ccccc1` (Ac-DE[Dip]E[Cha]-X1), for which, in assay [1], the pIC50 was 7.40.

In [1], `CC(=O)N[C@@H](CC(=O)O)C(=O)N[C@@H](CCC(=O)O)C(=O)N[C@H](C(=O)N[C@@H](CCC(=O)O)C(=O)N[C@@H](CC1CCCCC1)C(=O)N[C@@H](CS)C(=O)NCc1ccccc1)C(c1ccccc1)c1ccccc1` (Ac-DE[Dip]E[Cha]C-NHBn) gave a pIC50 of 6.60.

For `CC(=O)N[C@@H](CC(=O)O)C(=O)N[C@@H](CCC(=O)O)C(=O)N[C@H](C(=O)N[C@@H](CCC(=O)O)C(=O)N[C@@H](CC1CCCCC1)C(=O)N[C@@H](CS)C(=O)NCCc1ccccc1)C(c1ccccc1)c1ccccc1` (Ac-DE[Dip]E[Cha]C-NHPhenethyl), the pIC50 in assay [1] was 8.15.

In turn, `CC(=O)N[C@@H](CC(=O)O)C(=O)N[C@@H](CCC(=O)O)C(=O)N[C@H](C(=O)N[C@@H](CCC(=O)O)C(=O)N[C@@H](CC1CCCCC1)C(=O)N[C@@H](CS)C(=O)NCCc1ccccc1Cl)C(c1ccccc1)c1ccccc1` (Ac-DE[Dip]E[Cha]C-X2) showed a pIC50 in assay [1] of 8.70.

In [1], `CC(=O)N[C@@H](CC(=O)O)C(=O)N[C@@H](CCC(=O)O)C(=O)N[C@H](C(=O)N[C@@H](CCC(=O)O)C(=O)N[C@@H](CC1CCCCC1)C(=O)N[C@@H](CS)C(=O)NCCC1CCCCC1)C(c1ccccc1)c1ccccc1` (Ac-DE[Dip]E[Cha]C-X5) gave a pIC50 of 5.81.

`CC(=O)N[C@@H](CC(=O)O)C(=O)N[C@@H](CCC(=O)O)C(=O)N[C@H](C(=O)N[C@@H](CCC(=O)O)C(=O)N[C@@H](CC1CCCCC1)C(=O)N[C@@H](CS)C(=O)NC1Cc2ccccc2C1)C(c1ccccc1)c1ccccc1` (Ac-DE[Dip]E[Cha]C-X6) gave a pIC50 in [1] of 5.77.

In assay [1], `CC(=O)N[C@@H](CC(=O)O)C(=O)N[C@@H](CCC(=O)O)C(=O)N[C@H](C(=O)N[C@@H](CCC(=O)O)C(=O)N[C@@H](CC1CCCCC1)C(=O)N[C@@H](CS)C(=O)N(C)CCc1ccccc1)C(c1ccccc1)c1ccccc1` (Ac-DE[Dip]E[Cha]C-{N(Me)CH2CH2Ph}) had a pIC50 of 4.15.

In assay [1], `CC(=O)N[C@@H](CC(=O)O)C(=O)N[C@@H](CCC(=O)O)C(=O)N[C@H](C(=O)N[C@@H](CCC(=O)O)C(=O)N[C@@H](CC1CCCCC1)C(=O)N[C@@H](CS)C(=O)NCCCc1ccccc1)C(c1ccccc1)c1ccccc1` (Ac-DE[Dip]E[Cha]C-{NH(CH2)3Ph}) gave a pIC50 of 6.68.

`CC(=O)N[C@@H](CC(=O)O)C(=O)N[C@@H](CCC(=O)O)C(=O)N[C@H](C(=O)N[C@@H](CCC(=O)O)C(=O)N[C@@H](CC1CCCCC1)C(=O)N[C@@H](CC(F)F)C(=O)NCCc1ccccc1)C(c1ccccc1)c1ccccc1` (Ac-DE[Dip]E[Cha][Abu(4,4-F2)]-NHPhenethyl): the pIC50 in assay [1] was 8.40.

Compound `CC(=O)N[C@@H](CC(=O)O)C(=O)N[C@@H](CCC(=O)O)C(=O)N[C@H](C(=O)N[C@@H](CCC(=O)O)C(=O)N[C@@H](CC1CCCCC1)C(=O)N[C@@H](CC(F)F)C(=O)O)C(c1ccccc1)c1ccccc1` (Ac-DE[Dip]E[Cha][Abu(4,4-F2)]-OH) had a pIC50 in assay [1] of 7.40.

For `CC(=O)N[C@@H](CC(=O)O)C(=O)N[C@@H](CCC(=O)O)C(=O)N[C@H](C(=O)N[C@@H](CCC(=O)O)C(=O)N[C@@H](CC1CCCCC1)C(=O)N[C@@H](CC(F)F)C(=O)C(=O)NCc1ccccc1)C(c1ccccc1)c1ccccc1` (Ac-DE[Dip]E[Cha][X4]-NHBn), the pIC50 in assay [1] was 8.70.

Turning to `CC(C)C[C@H](NC(=O)[C@H](CCC(=O)O)NC(=O)OC(C)(C)C)C(=O)N[C@@H](CS)C(=O)O` (Boc-Glu-Leu-Cys-OH), in assay [1], the pIC50 was below 3.70.

`CC(C)C[C@H](NC(=O)C(CCC(=O)O)NC(=O)OC(C)(C)C)C(=O)N[C@@H](CS)C(=O)NCc1ccccc1` (stereo partly drawn) (Boc-[ξE]-Leu-Cys-NHBn) gave a pIC50 in assay [1] below 3.70.

In turn, `CC(C)C[C@H](NC(=O)C(CCC(=O)O)NC(=O)OC(C)(C)C)C(=O)N[C@@H](CS)C(=O)NCCc1ccccc1` (stereo partly drawn) (Boc-[ξE]-Leu-Cys-NHPhenethyl) showed a pIC50 in assay [1] of 4.57.

Take `CC(C)C[C@H](NC(=O)[C@@H](NC(=O)OCc1ccccc1)C(C)C)C(=O)N[C@@H](CS)C(=O)NCCc1ccccc1` (Cbz-Val-Leu-Cys-NHPhenethyl): the pIC50 in [1] is below 3.40.

For the origin of these results see ChEMBL document CHEMBL1145951, “Phenethyl amides as novel noncovalent inhibitors of hepatitis C virus NS3/4A protease: discovery, initial SAR, and molecular modeling” (J Med Chem, 2003).
